Measurements published in ChEMBL document CHEMBL1132723, “Potent 1,3-disubstituted-9H-pyrido[3,4-b]indoles as new lead compounds in antifilarial chemotherapy” (1999).
Several values for one entry are separate records, joined by “and”; a condition that tells them apart may be missing. Equal entries are not always repeated.

Assays:
Acanthocheilonema viteae [1] = experiment: In vivo anti-filarial (microfilaricidal) activity at an ip dose of 50 mg/kg (for 5 days) against A. viteae in Mastomys coucha.; type: functional; conditions: route intraperitoneal
Method in brief: (§1)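 Acanthocheilonema viteae infection in Mastomys coucha; compounds given as fine suspensions in 1% Tween 80 for 5 consecutive days, 50 mg/kg ip and/or 200 mg/kg orally. Micro- and macrofilaricidal action and sterilisation of surviving female worms were scored. Two to three animals per dose level, with at least two replicate experiments.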

Acanthocheilonema viteae [2] = experiment: In vivo anti-filarial (macrofilaricidal) activity at an ip dose of 50 mg/kg (for 5 days) against A. viteae in Mastomys coucha.; type: functional; conditions: route intraperitoneal
Method in brief: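 Infected *Mastomys coucha* were dosed for 5 consecutive days, either 50 mg/kg ip or 200 mg/kg orally. Compounds were given as fine suspensions in 1% Tween 80. Each dose level used two to three animals, with at least two replicates to confirm activity. Micro- and macrofilaricidal action was scored by the cited earlier method.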

Acanthocheilonema viteae [3] = experiment: Antifilarial activity as percent of surviving A. viteae in Mastomys coucha sterlized after an intraperitoneal dose of 50 mg/kg (for 5 days).; type: functional; method in brief: as §1
Mus musculus [4] = experiment: In vivo anti-filarial (mif-microfilaricidal) activity at an ip dose of 100 mg/kg (for 5 days) against Brugia malayi; type: functional; conditions: route intraperitoneal
Mus musculus [5] = experiment: In vivo anti-filarial (maf-macrofilaricidal) activity at an ip dose of 100 mg/kg (for 5 days) against Brugia malayi; type: functional; conditions: route intraperitoneal
Rattus norvegicus [6] = experiment: (§2) In vivo anti-filarial (maf-macrofilaricidal) activity at an ip dose of 30 mg/kg (for 5 days) against Litomosoides carinii in cotton rats; type: functional; conditions: route intraperitoneal
Method in brief: (§3)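 Cotton rats (Sigmodon hispidus), 6 weeks old, infected with Litomosoides carinii through the mite vector Liponyssus bacoti. Animals with ≥250 microfilariae/5 mm blood were used. Dosed 30 mg/kg ip for 5 consecutive days as a 1% Tween 80 suspension. Blood microfilariae were checked before treatment and weekly until day 42, when animals were killed and adult male and female worms examined.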

Rattus norvegicus [7] = experiment: In vivo anti-filarial (mif-microfilaricidal) activity at an ip dose of 75 mg/kg (for 5 days) against Litomosoides carinii in cotton rats; type: functional; conditions: route intraperitoneal
Rattus norvegicus [8] = experiment: Antifilarial activity evaluated as percent of surviving Litomosoides carinii in cotton rats that were sterlized after an ip dose of 30 mg/kg (for 5 days); type: functional; conditions: route intraperitoneal; method in brief: as §3
Mus musculus [9] = experiment: In vivo anti-filarial (maf-macrofilaricidal) activity at an ip dose of 50 mg/kg (for 5 days) against Brugia malayi; type: functional; conditions: route intraperitoneal
Method in brief: (§4)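 Male *Mastomys* infected at 6 weeks old with *B. malayi* larvae were dosed for 5 days, 50 mg/kg ip or 250 mg/kg orally, as a 1% Tween 80 suspension. Screening followed the *A. viteae* scheme. Micro- and macrofilaricidal action and sterilization of surviving female worms were scored. Each dose used two to three animals, with at least duplicate confirmation.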

Mus musculus [10] = experiment: Antifilarial activity evaluated as percent of surviving Brugia malayi that were sterlized after an ip dose of 50 mg/kg (for 5 days); type: functional; conditions: route intraperitoneal
Method in brief: (§5)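 Male Mastomys, 6 weeks old, each inoculated with 50 infective Brugia malayi larvae recovered from infected Aedes aegypti. Screening followed the A. viteae protocol, with a 1% Tween 80 suspension for 5 days at 50 mg/kg ip or 250 mg/kg orally. Micro- and macrofilaricidal action and sterilisation of surviving females were scored. Two to three animals per dose.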

Mus musculus [11] = experiment: In vivo anti-filarial (mif-microfilaricidal) activity at an ip dose of 50 mg/kg (for 5 days) against Brugia malayi; type: functional; conditions: route intraperitoneal; method in brief: as §4
Mus musculus [12] = experiment: In vivo anti-filarial (maf-macrofilaricidal) activity at an po dose of 250 mg/kg (for 5 days) against Brugia malayi; type: functional; method in brief: as §4
Rattus norvegicus [13] = experiment: In vivo anti-filarial (mif-microfilaricidal) activity at an ip dose of 30 mg/kg (for 5 days) against Litomosoides carinii in cotton rats; type: functional; conditions: route intraperitoneal
Method in brief: (§6)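 They received 30 mg/kg ip for 5 consecutive days as a 1% Tween 80 suspension. Blood microfilariae were counted before treatment and then weekly until day 42. Animals were then killed and adult worm condition scored.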

Mus musculus [14] = experiment: In vivo anti-filarial (mif-microfilaricidal) activity at an po dose of 250 mg/kg (for 5 days) against Brugia malayi; type: functional; method in brief: as §5
Acanthocheilonema viteae [15] = experiment: In vivo anti-filarial (mif-macrofilaricidal) activity at an oral dose of 200 mg/kg (for 5 days) against A. viteae in Mastomys coucha
Rattus norvegicus [16] = experiment: as §2; type: functional; conditions: route intraperitoneal; method in brief: as §6; remark: listed apart in the source
Acanthocheilonema viteae [17] = experiment: In vivo anti-filarial (mif-microfilaricidal) activity at an ip dose of 200 mg/kg (for 5 days) against A. viteae in Mastomys coucha
Mus musculus [18] = experiment: In vivo anti-filarial (mif-microfilaricidal) activity at an oral dose of 200 mg/kg (for 5 days) against A. viteae in Mastomys coucha; type: functional; method in brief: as §1
Acanthocheilonema viteae [19] = experiment: In vivo anti-filarial (maf-macrofilaricidal) activity at an oral dose of 200 mg/kg (for 5 days) against A. viteae in Mastomys coucha

Compound	Activity (Acanthocheilonema viteae [1]) [%]	Activity (Acanthocheilonema viteae [2]) [%]	Activity (Acanthocheilonema viteae [3]) [%]	also measured
COC(=O)c1cc2c([nH]c3ccccc32)c(-c2ccccc2Cl)n1	0	94		
NC(=O)c1cc2c([nH]c3ccccc32)c(-c2ccccc2Cl)n1	44	86	100	
OCc1cc2c([nH]c3ccccc32)c(-c2ccc(F)cc2)n1	0	75		
COC(=O)C1Cc2c([nH]c3ccccc23)C(c2cccc(Cl)c2)N1 (stereo not given)	0	50		
NC(=O)c1cc2c([nH]c3ccccc32)c(-c2ccsc2)n1	0	89		
COC(=O)C1Cc2c([nH]c3ccccc23)C(c2cccc(Br)c2)N1 (stereo not given)	90	0		
COC(=O)c1cc2c([nH]c3ccccc32)c(-c2ccc(F)cc2)n1	0	56	67	
COC(=O)c1cc2c([nH]c3ccccc32)c(-c2cccc(Br)c2)n1	0	84	100	
COC(=O)c1cc2c([nH]c3ccccc32)c(-c2ccc(C)cc2)n1	0	100		
CCN(CC)C(=O)N1CCN(C)CC1.O=C(O)CC(O)(CC(=O)O)C(=O)O [DIETHYLCARBAMAZINE CITRATE]	90	0		Activity (Mus musculus [4]): 90%; Activity (Mus musculus [5]): 0%; Activity (Rattus norvegicus [6]): 0%; Activity (Rattus norvegicus [7]): 90%
NC(=O)c1cc2c([nH]c3ccccc32)c(-c2cccs2)n1	93	0		
NC(=O)c1cc2c([nH]c3ccccc32)c(-c2cccc(Cl)c2)n1	84	0	50	
NNC(=O)c1cc2c([nH]c3ccccc32)c(-c2ccsc2)n1	91	0		
COC(=O)c1cc2c([nH]c3ccccc32)c(-c2cccc(Cl)c2)n1	0	81		
COC(=O)C1Cc2c([nH]c3ccccc23)C(c2ccsc2)N1 (stereo not given)	0	57		
COC(=O)C1Cc2c([nH]c3ccccc23)C(c2ccc(Cl)cc2)N1 (stereo not given)	94	39	100	
COC(=O)c1cc2c([nH]c3ccccc32)c(-c2ccccc2F)n1	0	44		
Cc1ccc(-c2[nH]c(CO)cc3c4ccccc4nc2-3)cc1	0	0	40	
NC(=O)c1cc2c([nH]c3ccccc32)c(-c2ccc(Cl)cc2)n1	0	0	60	
COC(=O)c1cc2c([nH]c3ccccc32)c(-c2cccs2)n1	62	45	0	
NC(=O)c1cc2c([nH]c3ccccc32)c(-c2cccc(Br)c2)n1	0	69		
COC(=O)C1Cc2c([nH]c3ccccc23)C(c2ccc(F)cc2)N1 (stereo not given)	0	25		
COC(=O)c1cc2c([nH]c3ccccc32)c(-c2ccsc2)n1	0	60		
OCc1cc2c([nH]c3ccccc32)c(-c2ccc(Cl)cc2)n1	76	56	75	Activity (Rattus norvegicus [8]): 0%; Activity (Mus musculus [9]): 62%; Activity (Mus musculus [10]): 85%; Activity (Mus musculus [11]): 0%; Activity (Mus musculus [12]): 56% and 69%; Activity (Rattus norvegicus [13]): 29%; Activity (Mus musculus [14]): 0%; Activity (Acanthocheilonema viteae [15]): 94%; Activity (Rattus norvegicus [16]): 95%; Activity (Acanthocheilonema viteae [17]): 0%
COC(=O)C1Cc2c([nH]c3ccccc23)C(c2ccccc2Cl)N1 (stereo not given)	0	93		Activity (Rattus norvegicus [8]): 88%; Activity (Mus musculus [18]): 0%; Activity (Rattus norvegicus [13]): 0%; Activity (Rattus norvegicus [6]): 20%; Activity (Acanthocheilonema viteae [19]): 0%
COC(=O)C1Cc2c([nH]c3ccccc23)C(c2ccc(C)cc2)N1 (stereo not given)	0	90		
